Series [1] is filed under the species Rattus norvegicus. Briefly: ED50/IC50 ratio was determined. The class given is functional.
For series [2], the species on record is Rattus norvegicus. The experiment in a line: Effect on insulin secretion from rat pancreatic islets at 10 uM concentration (n=16). Type of series: functional. An outline of the steps:
(§1)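 Islets isolated by collagenase from fed Wistar rats (180-220 g); groups of 10 preincubated 30 min, 37 °C, in bicarbonate salt medium with 2.8 mM glucose, 0.5% dialyzed albumin, O2/CO2 95:5. Then incubated 90 min, 37 °C, with 16.7 mM glucose plus drug. Insulin measured by radioimmunoassay against rat insulin standard; expressed as % of drug-free 16.7 mM glucose control; mean ± SEM (n).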

The species named for series [3] is Rattus norvegicus. The experiment in a line: Concentration giving 50% relaxation of the 30 mM KCl-induced contraction of rat aortic rings (n=11). Conditions: Aorta, read-out: ED50.
The species entered for series [4] is Rattus norvegicus. The experiment in a line: Concentration required for 50% inhibition of insulin release in rat pancreatic B-cells. The class given is functional, cell-based.
The species entered for series [5] is Rattus norvegicus. Briefly: Effect on insulin secretion from rat pancreatic islets at 1 uM concentration (n=15). Type of series: functional. An outline of the steps: as §1
Series [6] is filed under the species Rattus norvegicus. Briefly: Effect on insulin secretion from rat pancreatic islets at 50 uM concentration (n=16). The class given is functional. In a few lines:
as §1

The nature of series [7]: Ionization constant was determined. Type of series: physicochemical. In a few lines: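 Ionization constant found by UV spectroscopy in aqueous buffers spanning pH 5 to 12; pKa calculated with the Debye-Hückel equation at the absorbance maximum of the basic form.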
The species entered for series [8] is Rattus norvegicus. Briefly: Concentration required for relaxation of the 30 mM KCl-induced contraction of rat aortic rings (n=4). The class given is functional. Conditions: Aorta, read-out: ED50 (the source's name). In a few lines: (§2)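 Endothelium-denuded transverse aortic rings (3-4 mm) from fed Wistar rats (180-200 g); isometric tension by force transducer. After 60 min equilibration, contracted with 30 mM KCl; at stable tension, drug added cumulatively until maximal relaxation or up to 0.3 mM. Relaxation expressed as % of KCl contraction; ED50 (50% inhibition of KCl plateau) from dose curves; mean ± SEM (n).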

For series [9], the species on record is Rattus norvegicus. Briefly: Effect on insulin secretion from rat pancreatic islets at 50 uM concentration (n=14). The class given is functional. In a few lines:
as §1

Series [10] is filed under the species Rattus norvegicus. The experiment in a line: Effect on insulin secretion from rat pancreatic islets at 10 uM concentration (n=37). The class given is functional.
For series [11], the species on record is Rattus norvegicus. The experiment in a line: Effect on insulin secretion from rat pancreatic islets at 10 uM concentration (n=21). The class given is functional. In a few lines:
as §1

Series [12] is filed under the species Rattus norvegicus. The experiment in a line: Effect on insulin secretion from rat pancreatic islets at 1 uM concentration (n=16). The class given is functional. In a few lines: as §1
For series [13], the species on record is Rattus norvegicus. Briefly: Effect on insulin secretion from rat pancreatic islets at 50 uM concentration (n=15). The class given is functional. In a few lines: as §1
The species named for series [14] is Rattus norvegicus. Briefly: Effect on insulin secretion from rat pancreatic islets at 10 uM concentration (n=22). The class given is functional. An outline of the steps: as §1
For series [15], the species on record is Rattus norvegicus. The experiment in a line: Effect on insulin secretion from rat pancreatic islets at 10 uM concentration (n=23). The class given is functional. In a few lines:
as §1

For series [16], the species on record is Rattus norvegicus. The experiment in a line: Effect on insulin secretion from rat pancreatic islets at 10 uM concentration (n=12). The class given is functional. In a few lines: as §1
Series [17] is filed under the species Rattus norvegicus. Briefly: Effect on insulin secretion from rat pancreatic islets at 1 uM concentration (n=23). Type of series: functional. In a few lines: as §1
Series [18] is filed under the species Rattus norvegicus. The experiment in a line: Effect on insulin secretion from rat pancreatic islets at 10 uM concentration (n=24). The class given is functional. An outline of the steps:
as §1

Series [19] is filed under the species Rattus norvegicus. The experiment in a line: Concentration giving 50% relaxation of the 30 mM KCl-induced contraction of rat aortic rings (n=6). The class given is functional. Conditions: Aorta, read-out: ED50 (the source's name). In a few lines: as §2
The species entered for series [20] is Rattus norvegicus. The experiment in a line: Effect on insulin secretion from rat pancreatic islets at 50 uM concentration (n=11). The class given is functional. An outline of the steps:
as §1

The species entered for series [21] is Rattus norvegicus. The experiment in a line: Concentration required for relaxation of the 30 mM KCl-induced contraction of rat aortic rings; Precipitate. The following applies: Aorta. Type of series: functional. In a few lines:
as §2

For series [22], the species on record is Rattus norvegicus. Briefly: Effect on insulin secretion from rat pancreatic islets at 10 uM concentration (n=14). The class given is functional. An outline of the steps:
as §1

The species entered for series [23] is Rattus norvegicus. Briefly: Effect on insulin secretion from rat pancreatic islets at 1 uM concentration (n=22). The class given is functional. In a few lines:
as §1

Series [24] is filed under the species Rattus norvegicus. The experiment in a line: Concentration giving 50% relaxation of the 30 mM KCl-induced contraction of rat aortic rings (n=10). The class given is functional. The following applies: Aorta, read-out: ED50 (the source's name). In a few lines: as §2

Structures are written as SMILES.

On to `CC1=Nc2ccc(Cl)cc2S(=O)(=O)N1` [DIAZOXIDE], for which the Ratio in the series listed under Rattus norvegicus [1] was determined as 1. The Residual insulin release in the series listed under Rattus norvegicus [2] turned out to be 73.9%; in the series listed under Rattus norvegicus [5], 87.5%; in the series listed under Rattus norvegicus [6] it was 26.7%. Besides, the EC50 in the series filed under Rattus norvegicus [3] amounted to 22.4 µM. The molecule also came in with an IC50 in the series filed under Rattus norvegicus [4] of 22.6 µM.
In series [7], `CC(=O)Nc1ccc2c(c1)S(=O)(=O)N=C(NC(C)C)N2` gave a pKa of 9.8. Also, the EC50 in the series listed under Rattus norvegicus [8] was more than 300 µM. This molecule also displayed a Residual insulin release in the series listed under Rattus norvegicus [6] of 89.3%.
In the case of `CC(C)NC1=NS(=O)(=O)c2cc([N+](=O)[O-])ccc2N1`, the pKa in [7] amounted to 7.91. Besides, the figures for the Residual insulin release in the series listed under Rattus norvegicus [9] and in the series filed under Rattus norvegicus [10] were 4.8% and 64%, respectively. The EC50 in the series filed under Rattus norvegicus [8] came to 23.1 µM.
For the molecule `CCCNC1=NS(=O)(=O)c2ccccc2N1`, the results for the Residual insulin release in the series listed under Rattus norvegicus [11] and in the series listed under Rattus norvegicus [12] were 54.2% and 93.8%, respectively. Also, the EC50 in the series filed under Rattus norvegicus [8] is more than 300 µM.
Take `CCC(C)NC1=NS(=O)(=O)c2cc(C(F)(F)F)ccc2N1` (configuration not stated): the values for the Residual insulin release in the series listed under Rattus norvegicus [13] and in the series filed under Rattus norvegicus [14] were 28.6% and 76.1%, respectively. In addition, the EC50 in the series filed under Rattus norvegicus [8] turned out to be 8.9 µM.
With `CC(C)NC1=NS(=O)(=O)c2cc(C(N)=O)ccc2N1`, the Residual insulin release in the series filed under Rattus norvegicus [15] was 76.6%. For the same molecule, the EC50 in the series filed under Rattus norvegicus [8] came to 175 µM.
In turn, `CCCCCc1ccc2c(c1)S(=O)(=O)NC(NC(C)C)=N2` gave a Residual insulin release in the series filed under Rattus norvegicus [2] of 106%. For the same molecule, in the series listed under Rattus norvegicus [8], the EC50 stood at 20.1 µM.
As for `CCNC1=NS(=O)(=O)c2ccccc2N1`, the Residual insulin release in the series listed under Rattus norvegicus [16] is 25.8%; in the series listed under Rattus norvegicus [17], 77.4%. Also, in the series filed under Rattus norvegicus [8], the EC50 was more than 300 µM.
For `CCOc1ccc2c(c1)S(=O)(=O)NC(NC1CCC1)=N2`, the Residual insulin release in the series listed under Rattus norvegicus [2] worked out at 84.9%. The EC50 in the series listed under Rattus norvegicus [8] is more than 300 µM.
Regarding `CCNC1=NS(=O)(=O)c2cc(OCC)ccc2N1`, in the series listed under Rattus norvegicus [8], the EC50 amounted to 162 µM. The Residual insulin release in the series listed under Rattus norvegicus [18] is on record as 75%.
`CCNC1=NS(=O)(=O)c2cc(C)ccc2N1`: in the series listed under Rattus norvegicus [1], the Ratio is recorded as 84. Moreover, the results for the Residual insulin release in the series listed under Rattus norvegicus [16] and in the series listed under Rattus norvegicus [17] were 8.6% and 83.8%, respectively. This molecule also displayed an IC50 in the series listed under Rattus norvegicus [4] of 2.5 µM. In addition, the EC50 in the series listed under Rattus norvegicus [19] was 210 µM.
With `CCC(C)NC1=NS(=O)(=O)c2cc(S(C)(=O)=O)ccc2N1` (configuration not stated), the Residual insulin release in the series listed under Rattus norvegicus [2] was found to be 97.2%. Besides, the EC50 in the series listed under Rattus norvegicus [8] was found to be 126 µM.
For `Cc1ccc2c(c1)S(=O)(=O)NC(NC1CCC1)=N2`, the Ratio in the series filed under Rattus norvegicus [1] is 10. This molecule also gave an IC50 in the series filed under Rattus norvegicus [4] of 5.6 µM. The Residual insulin release stood at 3.7% in the series listed under Rattus norvegicus [20], 19.7% in the series filed under Rattus norvegicus [18] and 99.5% in the series filed under Rattus norvegicus [17]. The EC50 in the series listed under Rattus norvegicus [8] turned out to be 58.4 µM.
Regarding `CCC(C)NC1=NS(=O)(=O)c2ccccc2N1` (configuration not stated), the Residual insulin release in the series filed under Rattus norvegicus [2] is recorded as 42.7%; in the series filed under Rattus norvegicus [12], 90.4%. Also, the ED50 result in the series filed under Rattus norvegicus [21] was “Precipitate”.
In the series listed under Rattus norvegicus [22], `CCOc1ccc2c(c1)S(=O)(=O)NC(NC(C)C)=N2` had a Residual insulin release of 65.9%. Besides, the EC50 in the series filed under Rattus norvegicus [8] turned out to be 233 µM.
In turn, `CCCCCc1ccc2c(c1)S(=O)(=O)NC(NCC)=N2` registered a Residual insulin release in the series listed under Rattus norvegicus [2] of 104%. In the series listed under Rattus norvegicus [8], the EC50 amounted to 6.6 µM.
For `CCC(C)NC1=NS(=O)(=O)c2cc(C)ccc2N1` (configuration not stated), in the series filed under Rattus norvegicus [1], the Ratio is 1.4. Also, the IC50 in the series filed under Rattus norvegicus [4] was 11.2 µM. Moreover, the values for the Residual insulin release in the series filed under Rattus norvegicus [15] and in the series filed under Rattus norvegicus [23] were 50.7% and 93.6%, respectively. The EC50 in the series filed under Rattus norvegicus [24] turned out to be 15.5 µM.
With `CCNC1=NS(=O)(=O)c2cc(S(C)(=O)=O)ccc2N1`, the Residual insulin release in the series filed under Rattus norvegicus [2] turned out to be 91.6%. Also, in the series filed under Rattus norvegicus [8], the EC50 was more than 300 µM.

One may read the IC50 as the concentration that gives 50% inhibition. Usually pKa stands for the negative logarithm of the acid dissociation constant.
